MPTP block: inhibitors of mitochondrial permeability transition pore. inhibition, % at 10 µM. isolated mouse mitochondria, Ca2+ swelling absorbance, 30 min. AID 602449. 1.4% of 360,000 active;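 active means inhibition of 50% or more, scaled per plate between neutral and stimulator controls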;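 further: 0% = DMSO wells given calcium and 100% = 1 mM EGTA wells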
hiPSC survival: increases survival of single human iPS cells. AID 602274. hiPSC single-cell survival, ATPlite luminescence; 100% = ROCK inhibitor wells, 0% = DMSO. 0.044% of 360,000 active. survival enhancement, % at 20 µM; in the data active means survival enhancement above about 18%;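 further: cells exposed to compounds for 16 hours before the ATP read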
Apaf-1 inh: inhibitors of human Apaf-1 apoptosome. reconstituted apoptosome caspase-3 activity, DEVD-Rh110 fluorescence. AID 489030. inhibition, % at 20 µM. 0.71% of 330,000 active; active means inhibition of at least 40% at 20 µM;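 further: plate controls were DMSO wells for no effect and DEVD-CHO caspase inhibitor wells for full effect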
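Material: biochemical Apaf-1 apoptosome reconstitution. Medium: Hepes buffer, pH 7.5. Also added: cytochrome c activation, bis-DEVD rhodamine 110 substrate. Timing: 30 min compound preincubation, 50 min activation, room temperature. Measured by: rhodamine 110 fluorescence at Ex 480/Em 540 nm.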
Granule exo inh: blocks lytic granule exocytosis; TALL-104 LAMP-1 surface exposure, flow cytometry; cells stimulated with thapsigargin and PMA; inhibition, % at 10 µM; 0.66% of 360,000 active;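 active means inhibition above about 55%, limit read from the data; inconclusive means no clear call, values can overlap the other calls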
UBC13 inh: blocks human UBC13 polyubiquitin chain formation; P61088; TR-FRET; inhibition, % at 20 µM; 0.47% of 330,000 active; AID 485273; in the data active means inhibition above about 45%, passing the limit was not always enough; inconclusive means no clear call, values can overlap the other calls
Target sequence (P61088 whole entry, looked up): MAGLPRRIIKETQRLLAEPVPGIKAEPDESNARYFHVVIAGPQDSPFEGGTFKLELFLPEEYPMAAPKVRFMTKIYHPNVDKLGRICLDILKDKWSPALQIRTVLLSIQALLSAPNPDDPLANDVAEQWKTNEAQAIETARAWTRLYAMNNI
beta cell repl: MIN6 beta-cell proliferation induction; MIN6 cells proliferation, ATPlite luminescence, 48 h; cells starved in 0.2% serum; 100% = growth in 10% serum; proliferation, % at 10 µM; 0.29% of 330,000 active; AID 2380;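 active means compounds whose signal lies at least 3.5 SD above the mean of all wells on their plate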;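 further: 0% = DMSO-treated cells in low-serum medium and 100% = 10% serum control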
Rh123 counter: Rhodamine 123 counter-screen of mitochondrial pore hits; shares compounds with MPTP block; isolated mitochondria, membrane potential, Rhodamine 123 fluorescence; inhibition, % at 10 µM; 78% of 5,000 active; in the data active means inhibition above about 22%;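 further: 0% = DMSO vehicle and 100% = positive control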
MPTP abs DR: MPTP inhibition, dose response swelling confirmation. shares compounds with MPTP block. isolated mitochondria swelling, absorbance. IC50, µM. 58% of 780 active. AID 651561; in the data active means IC50 below about 20 µM
MPTP counter DR: counter-screen for mitochondrial permeability transition pore inhibitors, dose response | 49% of 780 active | shares compounds with MPTP block | IC50, µM | isolated mitochondria counterscreen, fluorescence read-out; in the data active means IC50 below about 80 µM
* hit, by the source's call; i = inactive; ? = inconclusive; / = no result given. Shown are actives, neighbours in structure and some others; about 3% of the full set was active somewhere.

SMILES	MPTP block	hiPSC survival	Apaf-1 inh	Granule exo inh	UBC13 inh	beta cell repl	Rh123 counter	others
COc1cccc(NC(=O)Nc2ccncc2)c1	12.4	-0.5	-10.7	2.8	5.0	-2.9	/
CC1(C)CC(=O)C2=C(C1)c1c(ccc3ccccc13)NC2c1cc([N+](=O)[O-])cc([N+](=O)[O-])c1O (stereo not drawn)	73.2*	-2.3	3.6	-1.0	-19.0	-4.5	57.3*
CN(CC(=O)Nc1ccc(Cl)c(Cl)c1)C(=O)CNC(=O)C1CCCCC1	0.2	-0.8	-1.1	2.5	4.5	-2.0	/
O=C(CSc1n[nH]c(=O)n1-c1ccccc1)Nc1ccccc1	2.0	-0.6	1.3	10.0	3.5	1.8	/
Cc1cc(-c2ccc(C)c(S(=O)(=O)NCCCN3CCN(c4ccccc4F)CC3)c2)on1	72.5*	-0.1	18.4	3.2	0.4	-7.9	84.8*
Cc1ccccc1CC(=O)Nc1ccc(S(=O)(=O)N2CCN(C)CC2)cc1	0.5	-0.4	7.4	-2.7	-8.0	1.4	/
O=C(NCCS(=O)(=O)NCc1ccccc1Cl)c1ccccc1	-0.5	1.4	8.0	-12.7	-3.7	1.8	/
CC(C)(C)c1ccc(OCC(=O)Nc2ccncc2)c(Br)c1	108.3*	0.5	15.2	25.7	-2.8	-5.1	87.5*
Cc1ccc(NC(=O)c2ncn(CCCN[C@H](C)c3cccc4ccccc34)n2)cc1C	2.4	5.9	/	-3.8	/	/	/
COc1ccc(S(=O)(=O)Nc2ccccc2C(=O)Nc2nc(-c3ccc(F)cc3)cs2)cc1OC	96.6*	0.5	0.1	24.9	-3.4	0.0	42.3*
Cc1ccc(Cl)cc1-c1cc(C(=O)Nc2ccc(F)cc2)[nH]n1	64.2*	-1.1	/	-1.9	/	/	96.2*
O=C(Nc1cccc(Cl)c1)C1=Cc2cc(Cl)ccc2OC1	95.1*	1.4	12.0	-2.3	2.2	-6.1	109.5*
O=C(NC1CCCCC1)NS(=O)(=O)c1ccc2c(c1)CCC2	-0.6	-0.5	/	-8.8	/	/	/
CCOC(=O)c1c(CNCCN(CC)CC)n(C)c2cc(Br)c(OC)cc12	74.2*	-5.4	0.9	7.5	13.8	-1.3	-13.7	MPTP abs DR=i;MPTP counter DR=>80
COc1cccc(NC(=O)CCC(=O)N2CC(C)Oc3ccc(C)cc32)c1 (stereo not drawn)	-2.0	-2.8	9.1	0.5	6.4	-1.1	/
O=C1CN(S(=O)(=O)c2ccc(F)cc2)c2ccccc2N1	0.2	-0.4	-3.3	2.3	3.3	-0.7	/
CCN(CC)CCSC(=O)C(c1ccccc1)c1ccccc1	65.0*	-0.4	/	-3.4	/	/	-2.5	MPTP abs DR=i;MPTP counter DR=>80
CCOc1cc(/C=C2/C(=O)ON=C2C)ccc1OCc1ccccc1	/	/	5.9	/	-11.1	-4.7	/
CCOc1ccccc1NC(=O)c1nc[nH]c1C(=O)Nc1ccccc1OCC	0.9	4.2	7.8	-6.2	-2.0	-4.0	/
Cc1ccc(OCc2nc3c4c(ncn3n2)-c2ccccc2CC42CCCC2)cc1	56.6*	7.4	16.5	3.7	-1.0	-5.3	-8.5	MPTP abs DR=8.4*;MPTP counter DR=>80
CCN(C[C@H]1N[C@@](Cc2ccccc2)(C(=O)OC)[C@H]2C(=O)N(Cc3ccccc3)C(=O)[C@@H]12)C(=O)Nc1ccc(Cl)cc1	63.4*	-2.7	18.5	-1.4	-14.5	-4.8	100.5*
Cc1ccc(NC(=O)CCS(=O)(=O)c2ccc3c(c2)NC(=O)C(C)S3)nc1 (stereo not drawn)	-0.9	-0.6	13.4	3.9	-2.3	-1.1	/
Cc1nc2ccccc2n1CC(=O)NCc1ccccc1	70.4*	-2.2	-11.3	-2.8	8.7	-2.8	19.7	MPTP abs DR=i;MPTP counter DR=31.4*
COc1ccccc1NC(=O)Cc1nnc(SCC(=O)NC2=NCCS2)n1C	-1.1	-0.4	1.3	-22.1	7.6	1.2	/
CN(Cc1ccccc1)S(=O)(=O)c1ccc(N2CCCC2=O)cc1	0.1	-0.5	-6.8	11.2	15.0	1.0	/
SMILES	MPTP block	hiPSC survival	Apaf-1 inh	Granule exo inh	UBC13 inh	beta cell repl	Rh123 counter	others
O=C(Oc1c(Br)cc([N+](=O)[O-])cc1Br)c1cccnc1	71.7*	-2.4	2.5	-0.7	-24.2	-2.4	95.6*
NCCCn1c(C(=O)c2ccc(Cl)cc2)c2ccc(C(F)(F)F)cc2[n+]1[O-]	64.6*	-4.9	5.6	6.3	33.9	2.0	-18.4	MPTP abs DR=8.67*;MPTP counter DR=>80
ClCc1nc2ccccc2c2ccccc12	63.5*	-0.1	20.7	29.5	-0.5	-3.7	-6.4	MPTP abs DR=4.62*;MPTP counter DR=>80
CCCCC(CC)C(=O)Nc1ncc([N+](=O)[O-])s1 (stereo not drawn)	97.7*	-0.3	2.6	5.6	-16.0	-6.5	100.0*
CCC(=O)c1c(CC)c2n3c1CC[C@H]3CCC2	-0.4	3.0	3.9	3.1	6.8	-2.4	/
Cc1cc(Cl)c(S(=O)(=O)N2CCN(c3ccc(F)cc3)CC2)cc1OCC(=O)NC1CCCCC1	80.0*	3.0	18.0	-2.4	-4.5	-5.7	70.3*
Cn1nccc1-c1ccc(C(=O)NCc2ccco2)c2occc12	-0.1	8.4	/	-7.9	/	/	/
COc1ccccc1NS(=O)(=O)c1ccc(C(=O)NCCCN2CCOCC2)cc1	-0.8	0.2	10.9	-2.0	-3.2	-2.3	/
COc1cccc(NC(=O)Nc2ccc(C)c(Cl)c2)c1	80.2*	-1.5	9.0	1.6	-6.5	-3.0	89.5*
CCCN(CCC)S(=O)(=O)c1ccc(NC(=O)c2cc(C(=O)OC)cc([N+](=O)[O-])c2)cc1	87.9*	5.6	14.9	-4.6	-13.4	-4.7	-8.8	MPTP abs DR=10.7*;MPTP counter DR=4.49*
CC(C)C[C@@H](CN1CCC[C@@H]1CN1C(=S)NC[C@@H]1Cc1ccc(O)cc1)N1C[C@H](Cc2ccc(O)cc2)N(CCc2ccccc2)C1=S	3.3	-0.7	/	42.7	/	/	/
O=C(CCc1ccccc1)NC1CCS(=O)(=O)C1 (stereo not drawn)	0.4	0.2	3.5	-1.4	-0.4	-2.0	/
CCOc1ccc(NC(=S)Nc2ccc(OCC)cc2)cc1	1.3	-2.3	-1.4	-6.4	-4.2	-5.6	/
CCOc1cc(C(=O)OCC(=O)Nc2ccc(SC(F)F)cc2)cc(OCC)c1OCC	50.1*	0.1	10.1	-2.2	-5.8	-4.5	61.1*
Cc1nc2cc(NC(=O)Nc3ccc(Br)cc3)ccc2o1	81.6*	-2.4	-9.8	1.2	-2.5	-1.9	83.4*
Nc1ccccc1-c1nnc(SCC(=O)Nc2ccccc2OC(F)F)[nH]c1=O	-1.3	-1.1	-4.6	2.0	12.4	-0.1	/

Screening results: PubChem, several laboratories
